According to ChEMBL document CHEMBL1138547, “Synthesis, biological evaluation and 2D-QSAR analysis of benzoxazoles as antimicrobial agents” (2009):
≈ marks a conversion by molar mass, not a printed value.

Columns and labels:
Assay type in all cases: functional
[1] = system: Bacillus subtilis; assay: Antimicrobial activity against Bacillus subtilis ATCC 6633 after 24 hrs
How it was run: (§1)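 MIC by twofold serial dilution in Mueller-Hinton broth (MHB); MHB also used to dilute the bacterial suspension. Wells held 10^3 cfu/ml bacteria after inoculation. Controls: 80% DMSO, 20% EtOH, methanol, DMSO, PBS, organism alone and medium alone. Triplicate in each run. MIC taken as the lowest concentration completely inhibiting macroscopic growth.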

[2] = system: Klebsiella pneumoniae; assay: Antimicrobial activity against Klebsiella pneumoniae RSHM 574 after 24 hrs; how it was run: as §1
[3] = system: Bacillus subtilis; assay: Antimicrobial activity against ceftriazone-resistant Bacillus subtilis after 24 hrs
How it was run: (§2)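 Twofold serial broth dilution in Mueller-Hinton broth. MHB was used both to dilute the bacterial suspension and for the twofold compound dilutions, giving 10^3 cfu/ml bacteria per well after inoculation. Solvent, medium and organism-only wells served as controls. Each organism was run in triplicate.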

[4] = system: Staphylococcus aureus; assay: Antimicrobial activity against Staphylococcus aureus ATCC 25923 after 24 hrs; how it was run: as §2
[5] = system: Staphylococcus aureus; assay: Antimicrobial activity against multidrug-resistant Staphylococcus aureus after 24 hrs; how it was run: as §2
[6] = system: Escherichia coli; assay: Antimicrobial activity against multidrug-resistant Escherichia coli after 24 hrs; how it was run: as §2
[7] = system: Escherichia coli; assay: Antimicrobial activity against Escherichia coli ATCC 25922 after 24 hrs; how it was run: as §1
[8] = system: Pseudomonas aeruginosa; assay: Antimicrobial activity against Pseudomonas aeruginosa ATCC […] after 24 hrs; how it was run: as §1
[9] = system: Klebsiella pneumoniae; assay: Antimicrobial activity against multidrug-resistant Klebsiella pneumoniae after 24 hrs; how it was run: as §2
[10] = system: Candida albicans; assay: Antimicrobial activity against Candida albicans ATCC 10231 after 24 to 48 hrs
How it was run: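 Twofold serial dilution following CLSI M27-A. Yeast suspension made at 10^4 cfu/ml by diluting a fresh culture at McFarland 0.5 (10^6 cfu/ml). Inoculated into the diluted compound, incubated at 35 °C in a humid chamber, read after 48 h. Triplicate in each run. MIC is the lowest concentration completely inhibiting macroscopic growth.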

[11] = system: Candida albicans; assay: Antimicrobial activity against multidrug-resistant Candida albicans isolates after 24 to 48 hrs
How it was run: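 Yeast broth microdilution following CLSI M27-A, with Sabouraud dextrose medium noted for antifungal assays. Fresh cultures at McFarland 0.5 (10^6 cfu/ml) were diluted to 10^4 cfu/ml and inoculated into twofold compound dilutions. Trays were incubated at 35 °C in a humid chamber and read at 48 h, in triplicate. MIC was the lowest concentration giving complete macroscopic growth inhibition.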

[12] = Bacillus subtilis, ATCC 6633, 24 h

Compound	log(1/C) [1]	MIC ([2]; RSHM 574, 24 h)	MIC [3]	MIC ([4]; ATCC 25923, 24 h)	MIC [1, 12]	MIC [5]	MIC [6]	MIC ([7]; ATCC 25922, 24 h)	MIC [8]	MIC [9]	MIC [10]	MIC [11]	MIC [2]	MIC [4]	MIC [1]	MIC [7]
COc1ccc(-c2nc3ccc(C)cc3o2)c(OC)c1	4.032															
CC1(C)S[C@@H]2[C@H](NC(=O)[C@H](N)c3ccccc3)C(=O)N2[C@H]1C(=O)O.O.O.O [AMPICILLIN TRIHYDRATE]		2 µg/mL	8 µg/mL	0.03 µg/mL	0.25 µg/mL	2 µg/mL	256 µg/mL	8 µg/mL	4100 µg/mL	256 µg/mL						
OC(Cn1cncn1)(Cn1cncn1)c1ccc(F)cc1F [FLUCONAZOLE]											1 µg/mL (≈ 3.27 µM)	64 µg/mL (≈ 209 µM)				
GENTAMICIN SULFATE			512 µg/mL			1020 µg/mL	1 µg/mL		2 µg/mL	64 µg/mL			8 µg/mL	0.06 µg/mL	1 µg/mL	0.5 µg/mL
O=[N+]([O-])c1ccc2oc(Cc3ccc(F)cc3)nc2c1	4.338	50 µg/mL (≈ 184 µM)	50 µg/mL (≈ 184 µM)	100 µg/mL (≈ 367 µM)	12.5 µg/mL (≈ 45.9 µM)	100 µg/mL (≈ 367 µM)	50 µg/mL (≈ 184 µM)	50 µg/mL (≈ 184 µM)	25 µg/mL (≈ 91.8 µM)	100 µg/mL (≈ 367 µM)	100 µg/mL (≈ 367 µM)	50 µg/mL (≈ 184 µM)				
O=[N+]([O-])c1ccc2oc(-c3ccc(F)cc3)nc2c1	3.713	50 µg/mL (≈ 194 µM)	25 µg/mL (≈ 96.8 µM)	100 µg/mL (≈ 387 µM)	50 µg/mL (≈ 194 µM)	100 µg/mL (≈ 387 µM)	100 µg/mL (≈ 387 µM)	50 µg/mL (≈ 194 µM)	50 µg/mL (≈ 194 µM)	100 µg/mL (≈ 387 µM)	50 µg/mL (≈ 194 µM)	100 µg/mL (≈ 387 µM)				
Cc1ccc(Cc2nc3cc([N+](=O)[O-])ccc3o2)cc1	3.73	50 µg/mL (≈ 186 µM)	50 µg/mL (≈ 186 µM)	50 µg/mL (≈ 186 µM)	50 µg/mL (≈ 186 µM)	50 µg/mL (≈ 186 µM)	50 µg/mL (≈ 186 µM)	50 µg/mL (≈ 186 µM)	50 µg/mL (≈ 186 µM)	50 µg/mL (≈ 186 µM)	50 µg/mL (≈ 186 µM)	25 µg/mL (≈ 93.2 µM)				
Nc1ccc2nc(Cc3ccc(Br)cc3)oc2c1	4.084	50 µg/mL (≈ 165 µM)	50 µg/mL (≈ 165 µM)	100 µg/mL (≈ 330 µM)	25 µg/mL (≈ 82.5 µM)	100 µg/mL (≈ 330 µM)	100 µg/mL (≈ 330 µM)	50 µg/mL (≈ 165 µM)	50 µg/mL (≈ 165 µM)	100 µg/mL (≈ 330 µM)	50 µg/mL (≈ 165 µM)	100 µg/mL (≈ 330 µM)				
O=[N+]([O-])c1ccc2nc(Cc3ccc(F)cc3)oc2c1	4.338	50 µg/mL (≈ 184 µM)	100 µg/mL (≈ 367 µM)	100 µg/mL (≈ 367 µM)	12.5 µg/mL (≈ 45.9 µM)	100 µg/mL (≈ 367 µM)	50 µg/mL (≈ 184 µM)	50 µg/mL (≈ 184 µM)	50 µg/mL (≈ 184 µM)	100 µg/mL (≈ 367 µM)	100 µg/mL (≈ 367 µM)	50 µg/mL (≈ 184 µM)				
CCc1ccc(-c2nc3cc([N+](=O)[O-])ccc3o2)cc1	3.73	50 µg/mL (≈ 186 µM)	25 µg/mL (≈ 93.2 µM)	100 µg/mL (≈ 373 µM)	50 µg/mL (≈ 186 µM)	100 µg/mL (≈ 373 µM)	100 µg/mL (≈ 373 µM)	50 µg/mL (≈ 186 µM)	50 µg/mL (≈ 186 µM)	100 µg/mL (≈ 373 µM)	50 µg/mL (≈ 186 µM)	100 µg/mL (≈ 373 µM)				
